The values below come from ChEMBL document CHEMBL1147098, “Growth inhibition of Toxoplasma gondii and Plasmodium falciparum by nanomolar concentrations of 1-hydroxy-2-dodecyl-4(1H)quinolone, a high-affinity inhibitor of alternative (type II) NADH dehydrogenases” (Antimicrob Agents Chemother, 2007).

The source made the active and inactive calls. No cut-off for these calls is given here.

In assay [1] the test system is Toxoplasma gondii. In words: Susceptibility of Toxoplasma gondii lacZ-transfected RH strain in human foreskin fibroblasts assessed as growth at 0.1 uM to 0.01 uM after 30 hrs by colorimetric assay. Type of assay: functional. The procedure, abridged: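 HFF infected with β-galactosidase-expressing RH strain and exposed to 1-hydroxy-2-alkyl-4(1H)quinolone alkyl derivatives at 0.1 and 0.01 μM. Replication quantified by colorimetric β-galactosidase assay with chlorophenol red-β-D-galactopyranoside substrate.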

Assay [2] relates to Toxoplasma gondii. The assay can be described thus: Inhibition of Toxoplasma gondii RH replication in human foreskin fibroblasts incubated for 24 hrs with drug after 2 hrs postinfection by immunofluorescence microscopy.
For assay [3], the system named is Toxoplasma gondii. In words: Inhibition of invasion of Toxoplasma gondii RH in human foreskin fibroblasts assessed as decreased infection rate pretreated with 1 to 1000 nM after 2 hrs before infection. Type of assay: functional, organism-based. The procedure, abridged:
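Extracellular tachyzoites pretreated 2 h with 1 to 1,000 nM before infecting HFF; infection rate compared with untreated parasites.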

Assay [4] has as its system Plasmodium falciparum. The assay can be described thus: Reduced parasitaemia in Plasmodium falciparum FCBR ring stage parasites. The class given is functional, organism-based. The procedure, abridged:
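Sorbitol-synchronized FCBR ring-stage cultures (initial parasitemia 3.2%) in T25 flasks, exposed 48 h to 1 μM, 100 nM, 10 nM and 1 nM. Parasitemia counted on Giemsa-stained blood smears relative to DMSO control.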

The test system of assay [5] is Toxoplasma gondii. The assay can be described thus: (§1) Effect on Toxoplasma gondii RH growth in human foreskin fibroblasts incubated with 0.1 uM for 24 hrs after 6 hrs postinfection assessed as recovery after 72 hrs without drug. The class given is functional.
Assay [6] deals with Toxoplasma gondii. The assay is described as §1. Type of assay: functional. This is another data set of the same source.
In assay [7] the test system is Toxoplasma gondii. The assay can be described thus: Inhibition of Toxoplasma gondii RH replication in human foreskin fibroblasts incubated for 24 hrs with drug after 2 hrs postinfection by immunofluorescence microscopy. Type of assay: functional, organism-based.
For assay [8], the system named is Toxoplasma gondii. In words: Inhibition of Toxoplasma gondii RH replication in human foreskin fibroblasts incubated for 24 hrs with drug after 36 hrs postinfection by immunofluorescence microscopy. The class given is functional, organism-based.
Assay [9] relates to Plasmodium falciparum. In words: Inhibition of Plasmodium falciparum trophozoite replication after 36 hrs by fluorometric assay. Type of assay: functional, organism-based. In outline:
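FCBR young trophozoites (2% initial parasitemia) in RPMI 1640 with 10% human plasma and group A erythrocytes, gassed 90% N2/5% O2/5% CO2, exposed 36 h to 1 μM-1 nM. Erythrocytes lysed with saponin, pellets solubilized in guanidium-HCl/sodium acetate, stained with Hoechst 33258, read at 340/460 nm in triplicate. 2 μM chloroquine defined background.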

Assay [10] has as its system Toxoplasma gondii. In words: Effect on Toxoplasma gondii RH growth in human foreskin fibroblasts incubated with 1 uM for 24 hrs assessed as recovery after 72 hrs without drug. Type of assay: functional.
Assay [11] has as its system HFF. In words: Inhibitory effect on metabolic activity of HFF cells upto 10 uM by Alamar Blue assay. The class given is functional, cell-based. Conditions: Homo sapiens.
For assay [12], the system named is Toxoplasma gondii. The assay can be described thus: Inhibition of Toxoplasma gondii lacZ-transfected RH strain in human foreskin fibroblasts assessed as beta galactosidase activity after 30 hrs by colorimetric assay. The class given is functional, organism-based. The procedure, abridged: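 lacZ-expressing RH tachyzoites (1 × 10^4/well) infected HFF for 4 h at 37°C in 1% DMEM without phenol red, washed, then exposed in duplicate to 1, 0.1, 0.01 and 0.001 μM with 100 μM chlorophenol red-β-D-galactopyranoside (final) at 37°C. Absorbance at 570 and 630 nm read at 30 h postinfection.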

For assay [13], the system named is Toxoplasma gondii. In words: Effect on Toxoplasma gondii RH growth in human foreskin fibroblasts incubated with 0.1 uM for 24 hrs assessed as recovery after 72 hrs without drug. The class given is functional.

In the case of `CCCCCCCCc1cc(=O)c2ccccc2n1O`, the Activity in [1] worked out at 14.8%.

With `CCCCCCc1cc(=O)c2ccccc2n1O`, in assay [1], the Activity is given as 16.3%.

As for `CCCCCc1cc(=O)c2ccccc2n1O`, the Activity in assay [1] came to 98.2%.

For `O=C1C(O)=C([C@H]2CC[C@H](c3ccc(Cl)cc3)CC2)C(=O)c2ccccc21` [ATOVAQUONE], the 50% inhibitory concentration (IC50) in assay [2] was 9 nM.

In the case of `CCCCCCCCCCCCc1cc(=O)c2ccccc2n1O`, the Activity in assay [1] is 42.6%; in assay [5] it was 65.8%; in assay [6], 65.8%; in [10], 2.9%; in [13] it was 49.3%. The result in assay [3] and in [11] was inactive. Further, the IC50 turned out to be 54.7 nM in [4]; 2.4 nM in assay [7]; 4 nM in assay [8]; 14 nM in assay [9]; 3.7 nM in [12].

For `CCCCCCCCCCCCCCc1cc(=O)c2ccccc2n1O`, the Activity in assay [1] is 37.9%.
